Laboratory results: ChEMBL document CHEMBL5724801, “EUbOPEN Chemogenomics Library - Multiplex” (2024)
Values joined by “and” are separate entries in the source; they are usually repeats but may differ in a detail not shown here. Identical values can stand only once.

Test system: Fibroblast
Experiment: Multiplex assay against human fibroblast
Format: toxicity, cell-based
How it was run: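 Cells stained live at seeding with Hoechst33342, BioTracker Green Microtubule Cytoskeleton Dye, MitoTracker Red and Annexin V Alexa Fluor 680 were imaged on a CQ1 microscope at 37°C and 5% CO2 after compound addition. Their classification by CellPathfinder machine-learning gating ran from Hoechst high-intensity objects versus normal cells, to healthy, pyknosed or fragmented nuclei among normal cells, to mitotic or apoptotic among pyknosed cells. Tubulin, mitochondrial-mass and membrane-permeability phenotypes are per cents of healthy-nucleus cells.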

[1] = 12 h, 1 µM, compound concentration 1 uM
[2] = 12 h, 10 µM, compound concentration 10 uM
[3] = 24 h, 1 µM, compound concentration 1 uM
[4] = 24 h, 10 µM, compound concentration 10 uM
[5] = 48 h, 1 µM, compound concentration 1 uM
[6] = 48 h, 10 µM, compound concentration 10 uM

**Q.** Which “Population Fragmented Nuclei (%)” value [1] does the source give for `CC(C)C[C@H](NC(=O)c1cc2ccccc2s1)C(=O)N1CCN(C(=O)[C@H](CO)NS(=O)(=O)c2ccc(Cl)cc2Cl)CC1` here?
**A.** 14.47% and 9.24%

**Q.** And the “Population Healthy Nuclei (%)” value [1]?
**A.** 51.57% and 56.52%

**Q.** What about the “Population Hoechst High Intensity Objects (%)” value [1] of the same compound?
**A.** 0%

**Q.** And the “Population Membrane Permeable-Phenotype (%)” value [1]?
**A.** 7.32% and 5.77%

**Q.** And the “Population Mitochondria Different-Phenotype (%)” value [1]?
**A.** 17.07% and 18.27%

**Q.** What about the “Population Mitotic Cells (%)” value [1] of the same compound?
**A.** 88.89% and 55.56%

**Q.** And the “Population Normal (%)” value [1]?
**A.** 100%

**Q.** What about the “Population Pyknosed Nuclei (%)” value [1] of the same compound?
**A.** 33.96% and 34.24%

**Q.** And the “Population Tubulin-Different-Phenotype (%)” value [1]?
**A.** 35.37% and 45.19%

**Q.** And the “Total Cell Count” value [1]?
**A.** 159 and 184

**Q.** What about the “Population Apoptotic (%)” value [2] of the same compound?
**A.** 10.29% and 22.73%

**Q.** And the “Population Fragmented Nuclei (%)” value [2]?
**A.** 17.22% and 7.1%

**Q.** What about the “Population Healthy Nuclei (%)” value [2] of the same compound?
**A.** 45% and 56.83%

**Q.** What about the “Population Hoechst High Intensity Objects (%)” value [2] of the same compound?
**A.** 0%

**Q.** What about the “Population Membrane Permeable-Phenotype (%)” value [2] of the same compound?
**A.** 19.75% and 36.54%

**Q.** And the “Population Mitochondria Different-Phenotype (%)” value [2]?
**A.** 58.02% and 50.96%

**Q.** And the “Population Mitotic Cells (%)” value [2]?
**A.** 89.71% and 77.27%

**Q.** And the “Population Normal (%)” value [2]?
**A.** 100%

**Q.** And the “Population Pyknosed Nuclei (%)” value [2]?
**A.** 37.78% and 36.07%

**Q.** And the “Population Tubulin-Different-Phenotype (%)” value [2]?
**A.** 81.48% and 96.15%

**Q.** What about the “Total Cell Count” value [2] of the same compound?
**A.** 180 and 183

**Q.** What about the “Population Fragmented Nuclei (%)” value [3] of the same compound?
**A.** 15.79% and 9.14%

**Q.** And the “Population Healthy Nuclei (%)” value [3]?
**A.** 54.39% and 66.29%

**Q.** And the “Population Hoechst High Intensity Objects (%)” value [3]?
**A.** 0%

**Q.** What about the “Population Membrane Permeable-Phenotype (%)” value [3] of the same compound?
**A.** 9.68% and 7.76%

**Q.** And the “Population Mitochondria Different-Phenotype (%)” value [3]?
**A.** 10.75% and 17.24%

**Q.** What about the “Population Mitotic Cells (%)” value [3] of the same compound?
**A.** 96.08% and 48.84%

**Q.** And the “Population Normal (%)” value [3]?
**A.** 100%

**Q.** And the “Population Pyknosed Nuclei (%)” value [3]?
**A.** 29.82% and 24.57%

**Q.** What about the “Population Tubulin-Different-Phenotype (%)” value [3] of the same compound?
**A.** 45.16% and 50%

**Q.** What about the “Total Cell Count” value [3] of the same compound?
**A.** 171 and 175

**Q.** And the “Population Apoptotic (%)” value [4]?
**A.** 22.58% and 46.67%

**Q.** And the “Population Fragmented Nuclei (%)” value [4]?
**A.** 11.67% and 8.33%

**Q.** What about the “Population Healthy Nuclei (%)” value [4] of the same compound?
**A.** 71.11% and 66.67%

**Q.** What about the “Population Hoechst High Intensity Objects (%)” value [4] of the same compound?
**A.** 0%

**Q.** What about the “Population Membrane Permeable-Phenotype (%)” value [4] of the same compound?
**A.** 19.53% and 8.33%

**Q.** And the “Population Mitochondria Different-Phenotype (%)” value [4]?
**A.** 49.22% and 55.83%

**Q.** And the “Population Mitotic Cells (%)” value [4]?
**A.** 77.42% and 53.33%

**Q.** And the “Population Normal (%)” value [4]?
**A.** 100%

**Q.** And the “Population Pyknosed Nuclei (%)” value [4]?
**A.** 17.22% and 25%

**Q.** And the “Population Tubulin-Different-Phenotype (%)” value [4]?
**A.** 89.84% and 96.67%

**Q.** What about the “Total Cell Count” value [4] of the same compound?
**A.** 180

**Q.** What about the “Population Fragmented Nuclei (%)” value [5] of the same compound?
**A.** 10.05% and 9.68%

**Q.** What about the “Population Healthy Nuclei (%)” value [5] of the same compound?
**A.** 78.84% and 78.49%

**Q.** What about the “Population Hoechst High Intensity Objects (%)” value [5] of the same compound?
**A.** 0%

**Q.** And the “Population Mitochondria Different-Phenotype (%)” value [5]?
**A.** 12.75% and 8.22%

**Q.** What about the “Population Mitotic Cells (%)” value [5] of the same compound?
**A.** 85.71% and 50%

**Q.** And the “Population Normal (%)” value [5]?
**A.** 100%

**Q.** And the “Population Pyknosed Nuclei (%)” value [5]?
**A.** 11.11% and 11.83%

**Q.** And the “Population Tubulin-Different-Phenotype (%)” value [5]?
**A.** 33.56% and 65.07%

**Q.** And the “Total Cell Count” value [5]?
**A.** 189 and 186

**Q.** And the “Population Apoptotic (%)” value [6]?
**A.** 38.89% and 56.52%

**Q.** And the “Population Fragmented Nuclei (%)” value [6]?
**A.** 11.45% and 11.37%

**Q.** And the “Population Healthy Nuclei (%)” value [6]?
**A.** 77.71% and 77.73%

**Q.** What about the “Population Hoechst High Intensity Objects (%)” value [6] of the same compound?
**A.** 0%

**Q.** And the “Population Membrane Permeable-Phenotype (%)” value [6]?
**A.** 6.2% and 8.54%

**Q.** And the “Population Mitochondria Different-Phenotype (%)” value [6]?
**A.** 39.53% and 48.78%

**Q.** What about the “Population Mitotic Cells (%)” value [6] of the same compound?
**A.** 61.11% and 43.48%

**Q.** And the “Population Normal (%)” value [6]?
**A.** 100%

**Q.** And the “Population Pyknosed Nuclei (%)” value [6]?
**A.** 10.84% and 10.9%

**Q.** And the “Population Tubulin-Different-Phenotype (%)” value [6]?
**A.** 82.17% and 96.34%

**Q.** What about the “Total Cell Count” value [6] of the same compound?
**A.** 166 and 211

**Q.** What does the source list for `Cl.Clc1ccc2nsnc2c1NC1=NCCN1` [TIZANIDINE HYDROCHLORIDE]?
**A.** Population Apoptotic (%) [1]: 38% and 33%; Population Fragmented Nuclei (%) [1]: 10% and 24%; Population Healthy Nuclei (%) [1]: 72% and 49%; Population Hoechst High Intensity Objects (%) [1]: 3% and 4%; Population Membrane Permeable-Phenotype (%) [1]: 0% and 5%; Population Mitochondria Different-Phenotype (%) [1]: 4% and 5%; Population Mitotic Cells (%) [1]: 61% and 66%; Population Normal (%) [1]: 96% and 95%; Population Pyknosed Nuclei (%) [1]: 17% and 25%; Population Tubulin-Different-Phenotype (%) [1]: 21% and 50%; Total Cell Count [1]: 155 and 182; Population Apoptotic (%) [2]: 36% and 21%; Population Fragmented Nuclei (%) [2]: 18% and 24%; Population Healthy Nuclei (%) [2]: 60% and 45%; Population Hoechst High Intensity Objects (%) [2]: 4%; Population Membrane Permeable-Phenotype (%) [2]: 0% and 7%; Population Mitochondria Different-Phenotype (%) [2]: 8% and 7%; Population Mitotic Cells (%) [2]: 64% and 78%; Population Normal (%) [2]: 95%; Population Pyknosed Nuclei (%) [2]: 20% and 29%; Population Tubulin-Different-Phenotype (%) [2]: 29% and 33%; Total Cell Count [2]: 129 and 143; Population Apoptotic (%) [3]: 52% and 42%; Population Healthy Nuclei (%) [3]: 76% and 49%; Population Hoechst High Intensity Objects (%) [3]: 2% and 4%; Population Membrane Permeable-Phenotype (%) [3]: 0% and 9%; Population Mitochondria Different-Phenotype (%) [3]: 0% and 4%; Population Mitotic Cells (%) [3]: 47% and 57%; Population Normal (%) [3]: 97% and 95%; Population Pyknosed Nuclei (%) [3]: 16% and 24%; Total Cell Count [3]: 146 and 182; Population Apoptotic (%) [4]: 45% and 47%; Population Fragmented Nuclei (%) [4]: 19%; Population Healthy Nuclei (%) [4]: 60% and 48%; Population Hoechst High Intensity Objects (%) [4]: 1% and 2%; Population Membrane Permeable-Phenotype (%) [4]: 0% and 9%; Population Mitochondria Different-Phenotype (%) [4]: 5% and 6%; Population Mitotic Cells (%) [4]: 54% and 52%; Population Normal (%) [4]: 98% and 97%; Population Pyknosed Nuclei (%) [4]: 20% and 32%; Population Tubulin-Different-Phenotype (%) [4]: 20% and 34%; Total Cell Count [4]: 122 and 135; Population Apoptotic (%) [5]: 47% and 55%; Population Fragmented Nuclei (%) [5]: 17% and 29%; Population Healthy Nuclei (%) [5]: 71% and 47%; Population Hoechst High Intensity Objects (%) [5]: 2% and 6%; Population Membrane Permeable-Phenotype (%) [5]: 2% and 6%; Population Mitochondria Different-Phenotype (%) [5]: 1% and 8%; Population Mitotic Cells (%) [5]: 52% and 44%; Population Normal (%) [5]: 97% and 93%; Population Pyknosed Nuclei (%) [5]: 10% and 23%; Population Tubulin-Different-Phenotype (%) [5]: 19% and 56%; Total Cell Count [5]: 167 and 166; Population Apoptotic (%) [6]: 69% and 63%; Population Fragmented Nuclei (%) [6]: 26% and 35%; Population Healthy Nuclei (%) [6]: 56% and 42%; Population Hoechst High Intensity Objects (%) [6]: 2%; Population Membrane Permeable-Phenotype (%) [6]: 0% and 6%; Population Mitochondria Different-Phenotype (%) [6]: 5% and 11%; Population Mitotic Cells (%) [6]: 30% and 36%; Population Normal (%) [6]: 97%; Population Pyknosed Nuclei (%) [6]: 17% and 21%; Population Tubulin-Different-Phenotype (%) [6]: 26% and 44%; Total Cell Count [6]: 133 and 141
